Assay outcomes from PubChem BioAssay.
The list is not random: actives were taken first. Their share in the collection is about 1.3%.
PfG6PD inh: PfG6PD (Plasmodium falciparum) enzyme inhibition. 350,000 compounds, 0.78% hits. PfGluPho enzyme, NADPH resazurin-diaphorase fluorescence. inhibition, % at 20 µM;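 active means inhibition reaching at least a set limit at 20 µM in the primary screen, cut at about 59% in these data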;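 further: 0% = DMSO wells with substrate and 100% = DMSO wells lacking glucose-6-phosphate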
Diaphorase inh: inhibits diaphorase or chemically oxidizes, flagging diaphorase assay artifacts; diaphorase resazurin-to-resorufin fluorescence, NADH, 16 min; bacterial (C. kluyveri) enzyme, not human; inhibition, % at 20 µM; 190,000 compounds, 0.69% hits;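 active means primary screen inhibition at 20 µM above a set limit, cut at about 50% in these data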;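 further: plate controls were DMSO with full reaction for no effect and wells lacking NADH for full effect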
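Assay system: diaphorase enzyme from Clostridium kluyveri. Quantity: enzyme working solution with 0.14 U/mL diaphorase. Schedule: reaction incubation of 16 min at room temperature. Technique: resorufin fluorescence, excitation 544 nm, emission 590 nm. Controls: No-NADH positive control and DMSO neutral control.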
Tb hexokinase: blocks Trypanosoma brucei hexokinase 1 activity | recombinant TbHK1, G6PDH-coupled NADH A340 | inhibition, % at 10 µM | 220,000 compounds, 0.11% hits | AID 1430;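 active means inhibition of 50% or more in the single-dose primary screen; inactive means inhibition below 50%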
G6PDH counter: L. mesenteroides G6PDH inhibition counter-screen | Purified L. mesenteroides G6PDH, diaphorase/resazurin coupled fluorescence, 45 min | inhibition, % at 5 µM | 200,000 compounds, 0.12% hits | AID 1020; in the data active means inhibition above about 50%
HKDC1 inh: inhibitors of human hexokinase HKDC1. Q2TB90. recombinant HKDC1, G6PDH/diaphorase resazurin coupled fluorescence. inhibition, % at 20 µM. 340,000 compounds, 0.16% hits;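 active means inhibition above about 35% when tested at 20 µM, limit read from the data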;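 further: plate controls were DMSO wells with enzyme for no effect and DMSO wells lacking enzyme for full effect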
Target sequence (Q2TB90 whole entry, looked up): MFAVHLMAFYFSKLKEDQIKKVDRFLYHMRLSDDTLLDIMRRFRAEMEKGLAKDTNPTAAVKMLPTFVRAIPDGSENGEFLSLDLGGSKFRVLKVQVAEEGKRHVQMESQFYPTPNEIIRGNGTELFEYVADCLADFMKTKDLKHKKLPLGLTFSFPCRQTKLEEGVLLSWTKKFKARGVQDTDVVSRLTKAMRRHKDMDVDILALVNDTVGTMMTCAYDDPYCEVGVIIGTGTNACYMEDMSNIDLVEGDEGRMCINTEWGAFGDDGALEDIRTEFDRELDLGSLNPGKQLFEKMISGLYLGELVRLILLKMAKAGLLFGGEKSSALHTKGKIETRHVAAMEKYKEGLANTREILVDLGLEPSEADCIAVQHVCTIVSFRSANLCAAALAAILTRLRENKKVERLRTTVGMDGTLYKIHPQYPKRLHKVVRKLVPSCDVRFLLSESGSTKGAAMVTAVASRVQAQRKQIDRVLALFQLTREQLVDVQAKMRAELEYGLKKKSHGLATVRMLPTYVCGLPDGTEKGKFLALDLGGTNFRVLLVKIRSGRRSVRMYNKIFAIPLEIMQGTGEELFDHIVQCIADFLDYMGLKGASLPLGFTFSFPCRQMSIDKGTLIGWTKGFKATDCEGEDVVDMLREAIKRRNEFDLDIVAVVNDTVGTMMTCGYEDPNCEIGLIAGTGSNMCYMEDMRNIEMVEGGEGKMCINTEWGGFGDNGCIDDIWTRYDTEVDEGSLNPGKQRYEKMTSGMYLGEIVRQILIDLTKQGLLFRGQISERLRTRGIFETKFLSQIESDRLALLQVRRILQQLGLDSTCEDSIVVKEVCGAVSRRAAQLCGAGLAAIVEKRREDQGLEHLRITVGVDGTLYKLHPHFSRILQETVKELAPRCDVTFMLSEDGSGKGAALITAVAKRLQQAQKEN
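Assay system: in-house recombinant HK5 (HKDC1) enzyme. Input: HKDC1 at 5 µg/mL. Medium: Tris pH 8.0 buffer with MgCl2, Tween-20, BSA, BME. Dosing: single 20 µM dose. Schedule: 90 min reaction incubation at room temperature, dark. Signal: resazurin-to-resorufin fluorescence via G6PDH and diaphorase coupling, 525/613 nm. Controls: DMSO-enzyme wells negative, buffer-substituted wells positive.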
PfGluPho conf: confirmation of Plasmodium falciparum G6PD inhibitors | 2,400 compounds, 34% hits | AID 504753 | inhibition, % at 20 µM | recombinant PfGluPho, NADPH-diaphorase-resazurin fluorescence | shares compounds with PfG6PD inh;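 active means inhibition of at least 50% at 20 µM in any single replicate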;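 further: 0% = DMSO with substrate and 100% = DMSO lacking glucose-6-phosphate substrate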
Diaphorase 10uM: counter-screen for P. falciparum G6PD inhibitors: diaphorase inhibitors, oxidizers; shares compounds with PfG6PD inh; diaphorase-coupled resazurin reduction, fluorescence, NADPH 10 uM; inhibition, % at 20 µM; 820 compounds, 39% hits;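 active means average inhibition reaching 50% or more with the compound at 20 µM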;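 further: resorufin red fluorescence formed as diaphorase reduces resazurin using NADPH; 0% = DMSO with enzyme and 100% = DMSO without enzyme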
Diaph ctr 30uM: inhibits diaphorase or oxidizes, flagging false PfG6PD hits. shares compounds with PfG6PD inh. Diaphorase/resazurin coupled assay, resorufin fluorescence, 30 uM NADPH. inhibition, % at 20 µM. 820 compounds, 29% hits. AID 504863;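 active means inhibition averaging 50% or more, tested at 20 µM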;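 further: 0% = DMSO with enzyme and 100% = DMSO wells lacking diaphorase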
* = called active by the depositor; x = not tested or not shown.

SMILES	PfG6PD inh	Diaphorase inh	Tb hexokinase	G6PDH counter	HKDC1 inh	PfGluPho conf	Diaphorase 10uM	Diaph ctr 30uM
Cc1ccc(C(=O)NNC(=O)c2ccccc2)cc1S(=O)(=O)N1CCCCC1	-3	x	x	x	-5	x	x	x
CC(=O)OCC(=O)C1(O)CCC2C3CC(C)C4=CC(=O)C=CC4(C)C3=CCC21C (centres undefined)	61*	x	x	x	-6	40	x	x
O=c1[nH]c(NCCO)c(N=Cc2ccccc2)c(=O)[nH]1	68*	x	x	x	-36	104*	79*	43
COc1cc(OC)c(NC(=O)c2cc3ccccc3cc2O)cc1Cl	85*	x	x	x	9	23	x	x
Cc1cc2nc(/C(C#N)=C\c3ccc(-c4ccccc4C(=O)O)o3)[nH]c2cc1C	60*	x	x	x	12	46	x	x
COc1ccc(NC2CCCN(Cc3cccc4cnccc34)C2)cc1OC (centres undefined)	65*	x	x	x	7	58*	10	2
CC(C)NS(=O)(=O)c1ccc(NC(=O)Cc2cccs2)cc1	5	6	39	6	-11	x	x	x
COc1ccc(CN(C)C(=O)C23CC4CC(CC(Cl)(C4)C2)C3)c(OC)c1OC	0	x	x	x	-5	x	x	x
O=C(CCCOc1ccc(Cl)cc1Cl)N/N=C/c1ccc(Cl)cc1	62*	5	2	-5	-7	21	x	x
CCOc1ccccc1NC(=S)Nn1cnnc1	62*	x	x	x	-7	30	x	x
N=C1/C(=C/c2cccn2CCOc2ccccc2)C(=O)N=C2SC=C(c3ccccc3)N12	65*	0	13	-16	-4	9	x	x
CNC(=O)CN1C(=O)c2cccc3cccc1c23	-6	-14	-23	6	7	x	x	x
CS(=O)(=O)c1cccc(C(=O)OCC(=O)NCc2cccs2)c1	-1	x	x	x	-3	x	x	x
N#Cc1c(C#N)c(SSc2c(C#N)c(C#N)c(N)n2-c2ccccc2)n(-c2ccccc2)c1N	111*	x	x	x	-1	61*	-12	-18
Cc1cc(C(=O)Nc2ccc(Cl)cc2)n(-c2ccccc2)n1	9	x	x	x	5	x	x	x
CCOC(=O)c1c(CSc2ccccc2)n(C)c2cc(Br)c(OCC(O)CNC(CO)(CO)CO)cc12 (centres undefined)	61*	0	-4	-2	9	11	x	x
O=S(=O)(c1ccccc1)N1CCN(S(=O)(=O)c2ccccc2)c2ccccc21	112*	x	x	x	4	45	x	x
Cc1cc(C)c2nc(-c3ccccn3)cc(C(=O)Nc3ccc(S(=O)(=O)Nc4cc(C)on4)cc3)c2c1	1	1	-2	10	2	x	x	x
COc1cc(CN2CCN(CCCc3ccccc3)C(CCO)C2)cc(OC)c1O (centres undefined)	61*	x	x	x	22	57*	7	1
O=c1cc2n(c(=O)[nH]1)CCC1=C2CCCC1	8	16	9	17	3	x	x	x
CC(C)C1Oc2ccccc2N(CC(=O)N(C)C2CCCCC2)C1=O (centres undefined)	-13	x	x	x	-3	x	x	x
CC1(OC(=O)C2CCCC2)C(=O)C=C2C=C(c3ccsc3)N(C(CO)CO)C=C2C1=O (centres undefined)	66*	x	-29	x	20	7	x	x
Cc1ccc(/C=C/C(=O)N2CCN(c3ncccn3)CC2)o1	64*	16	-22	-3	-8	48	x	x
COC(=O)c1sccc1NC(=O)Nc1ccccc1OC	48	x	x	x	-7	x	x	x
O=P1(O)C=C(c2ccccc2)OC(c2ccccc2)=C1	-46	-8	3	11	-3	x	x	x
COc1ccc(Nc2ncnc3ccc(Br)cc23)cc1OC	10	x	x	x	2	x	x	x
Cc1ccc(C)c(N2CCN(C(=O)CCS(=O)(=O)c3ccc4c(c3)oc(=O)n4C)CC2)c1	9	x	x	x	-3	x	x	x
O=C1/C(=C\c2ccc([N+](=O)[O-])cc2)CCc2ccccc21	14	12	-4	6	4	x	x	x
CCc1c(C)sc(NC(=O)C2CCCCC2C(=O)O)c1C(N)=O (centres undefined)	74*	10	4	1	-4	32	x	x
CCOC(=O)CSc1nnc(NC(=O)c2cccc([N+](=O)[O-])c2)s1	80*	15	-5	10	12	58*	51*	39
